Screens: PubChem, several laboratories
SDO1 yeast rescue: sdo1-depleted yeast growth rescue; S. cerevisiae sdo1-depleted JHY4D growth rescue, OD600 30 h; hits give high values; pdr5 snq2 efflux-pump mutant strain; z-score at 10 µM; 0.21% of 140,000 active; AID 817;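 active = z-score above 3 at both the 24 hr and the 30 hr optical density reads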
Yeast growth inh: reduces growth of yeast BB579 in restrictive medium; AID 804; S. cerevisiae BB579 growth, OD615, 48 h; inhibition, % at 10 µM; 0.51% of 140,000 active;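 active = inhibition above a set limit, 3 SD over the mean compound inhibition, cut at about 44% in these data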
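Assay system – yeast BB579 (DeaD) · Dosing – single compound dose of 10 µM, 0.25% DMSO final · Detection – OD615 turbidity measurement · Buffer or medium – CSMM-D restrictive synthetic medium containing dextrose (glucose) · Benchmarks – positive control amphotericin B 10 µg/mL · Incubation – 48 h exposure, 30 °C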
Efa HMGR inh: E. faecalis class II HMG-CoA reductase inhibition; 0.41% of 190,000 active; inhibition, % at 10 µM; purified E. faecalis HMGR, NADPH absorbance 340 nm kinetic;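 active = inhibition above a set limit, the median over all tested compounds plus 3 SD, cut at about 9.5% in these data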;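 note: enzyme runs in reverse so mevalonate oxidation gives rising NADPH absorbance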
Yeast lifespan up: yeast lifespan extension | S. cerevisiae growth with nicotinamide, OD615; deaD strain in restrictive glucose medium | inhibition of the nicotinamide effect, % at 10 µM | 0.68% of 130,000 active | AID 775;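 active = inhibition above a set limit, placed 3 SD over the median of all compounds, cut at about 26% in these data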
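Test system – modified budding yeast, DeaD strain · Compound – single dose 10 µM compound, 0.25% DMSO · Times – culture preincubation 4 h, compound exposure 48 h, both 30 °C · Detection – optical density (absorbance) at 615 nm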
sdo1 rescue conf: confirmation of growth rescue in SDO1-depleted yeast, bone marrow failure | shares compounds with SDO1 yeast rescue | S. cerevisiae JHY4D (SDO1-depleted) growth rescue, OD600, 30 h; hits give high values; efflux-deficient strain, SNQ2 and PDR5 mutated | OD recovery (no concentration beside the values) | 44% of 440 active | AID 949;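 active = yeast growth recovered at 30 hours, either rising with dose fitted slope above 0.001 or with average optical density gain above 0.07, some results past the limit were not filed as active; inactive = growth falling with dose or no effect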
Each line names hits and unclear results; the compound was inactive in the other large screens (follow-up assays come after a bar, where shown); ! = not active in a repeat. Compounds with a hit are over-represented: about 1.3% of the library has one in this group of screens.

COc1cc(/C=N/NC(=O)CCn2c3ccccc3c3ccccc32)cc(OC)c1OC	none
COc1ccc2c(c1)sc(N)[n+]2Cc1cc(C)cc2cccnc12	SDO1 yeast rescue 9.7 | sdo1 rescue conf inactive
O=C(Nc1ccc(SC(F)F)cc1)c1ccc(F)cc1	none (no result: SDO1 yeast rescue, Yeast growth inh, Yeast lifespan up)
Cc1noc(C)c1COC(=O)c1cccc(N(C)C)c1	none (no result: SDO1 yeast rescue, Yeast growth inh, Yeast lifespan up)
COC(=O)c1ccc2[nH]c(C)cc(=O)c2c1	SDO1 yeast rescue 5.96 | sdo1 rescue conf inactive
O=C(COC(=O)c1cccc2ccccc12)NCCCc1ccccc1	SDO1 yeast rescue 11 | sdo1 rescue conf inactive
COc1ccc(-n2c(C)cc(SC)c(C(C)=O)c2=S)cc1	none
Cc1sc2ncnc(NC3CCN(Cc4ccccc4)CC3)c2c1C	none (no result: SDO1 yeast rescue, Yeast growth inh, Yeast lifespan up)
CCC(=O)OCC(=O)c1cc(C)n(-c2ccc(Br)cc2)c1C	none (no result: SDO1 yeast rescue, Yeast growth inh, Yeast lifespan up)
Cc1cc(S(=O)(=O)NCC(C)C)ccc1OCC(=O)NCC1CCCO1 (centres undefined)	SDO1 yeast rescue 7.8 | sdo1 rescue conf inactive
COc1ccccc1NS(=O)(=O)c1ccc(N/N=C/c2c(C)nn(-c3ccccc3)c2N2CCCC2)c([N+](=O)[O-])c1	none
NC(=O)C1(N2CCCCC2)CCN(C(=S)Nc2ccccc2)CC1	none
COc1ccc(CCN2C(=O)c3cccc4c(C(=O)N5CCCCC5)ccc(c34)C2=O)cc1OC	none | sdo1 rescue conf inactive
O=C(Cc1cc(C(=O)O)c2ccccc2n1)Nc1ccccc1	none (no result: SDO1 yeast rescue, Yeast growth inh, Yeast lifespan up)
Cc1cc(NC(=O)c2cccs2)n(-c2ccccc2)n1	SDO1 yeast rescue 3.47 | sdo1 rescue conf 0.0834
CSc1ncc(Cl)c(C(=O)Nc2sc3c(c2C(=O)NCc2ccco2)CCCC3)n1	none
N#Cc1c(NC(=O)CSc2nnc(-c3ccccc3)o2)sc2c1CCCC2	none
CC(C)(C)NC(=O)NC(=O)COc1ccccn1	SDO1 yeast rescue 3.23 | sdo1 rescue conf inactive
CCOc1ccc(C2c3c(oc4ccccc4c3=O)C(=O)N2CCCN2CCOCC2)cc1OCC (centres undefined)	none | sdo1 rescue conf inactive
COc1ccc2c(c1)CCc1c(C(=O)Nc3ccc(OC)c(OC)c3)noc1-2	none
O=C(C1COc2ccccc2O1)N1CCN(c2ccccc2F)CC1 (centres undefined)	SDO1 yeast rescue 3.15 | sdo1 rescue conf 0.114
CCOc1cc(C(=O)N2CCCC2)cc(OCC)c1OCC	none | sdo1 rescue conf inactive
Cc1ncoc1C(=O)Nc1cccc(Cl)c1C	none
CCOc1cc(C#N)c(NC(=O)c2cccnc2)cc1OCC	none | sdo1 rescue conf inactive
Cc1ccc(C)n1CCN1CCN(C(=O)c2ccco2)CC1	SDO1 yeast rescue 3.01! | sdo1 rescue conf inactive
CCSc1ncc(Cl)c(C(=O)Nc2sc3c(c2C(=O)NCc2cccnc2)CCCC3)n1	none | sdo1 rescue conf 0.072
O=C(O)/C(=C\c1ccccc1OC(F)F)Sc1nnc(-c2ccc(F)cc2)o1	none (no result: SDO1 yeast rescue, Yeast growth inh, Yeast lifespan up)
Cc1ccc(C2/C(=C(\O)c3ccc4c(c3)OCCO4)C(=O)C(=O)N2CCCN(C)C)o1 (centres undefined)	SDO1 yeast rescue 6.86 | sdo1 rescue conf 0.0972
COc1ccc2cc3cc(C(=O)Nc4ccc5c(c4)OCCO5)oc3nc2c1	none | sdo1 rescue conf inactive
CN(C)CCCNC(=O)C1CCNCC1	SDO1 yeast rescue 3.1 | sdo1 rescue conf 0.1
